Assay results reported in ChEMBL document CHEMBL1275288, “Effect of milrinone analogues on intracellular calcium increase in single living H9C2 cardiac cells” (Eur J Med Chem, 2010).

Legend:
[1] = system: H9c2; test: Cytotoxicity against differentiated rat H9c2 cells assessed as reduction in cell viability at 10 nM after 24 hrs by MTT assay; type: cell-based; conditions: h9c2, 24 h, 0.01 µM
Method in brief: (§1)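 H9C2 rat embryonic ventricular cell line, grown subconfluent in DMEM-F12 with 10% heat-inactivated FBS; differentiated cells obtained in 1% FCS medium with 10 nM retinoic acid added daily with medium renewal. Cells, undifferentiated or differentiated, exposed 24 h to 10 nM, 1, 10 or 100 µM compound; viability by MTT reduction to formazan, optical density at 570 nm, expressed as percent of control.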

[2] = system: H9c2; test: Increase in cytoplasmic intracellular calcium level in differentiated rat H9c2 cells depolarized through 60 mM KCl application in presence of extracellular calcium assessed as cells that prolonged KCl-dependent intracellular [Ca2+] transient at 10 uM by Fura-2-AM dye based epifluorescent microscopy; type: functional
Method in brief: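 Differentiated H9C2 cardiomyocytes (10 nM retinoic acid daily, 1% FCS) loaded with Fura 2-AM for 40 min, then 15 min at 37 °C in NES. Depolarized with 60 mM KCl in NES with extracellular Ca2+. 10 µM compound given within 30 s after start of the KCl-dependent plateau. Ratio imaging at 340/380 nm excitation, 510 nm emission. Scored as percent of tested cells (n per compound) with prolonged transient.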

[3] = system: H9c2; test: Cytotoxicity against differentiated rat H9c2 cells assessed as reduction in cell viability at 100 uM after 24 hrs by MTT assay; type: cell-based; conditions: h9c2, 24 h; method in brief: as §1
[4] = system: H9c2; test: Increase in cytoplasmic intracellular calcium level in differentiated rat H9c2 cells at 10 uM by Fura-2-AM dye based epifluorescent microscopy; type: functional
Method in brief: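 Retinoic acid (10 nM, daily)-differentiated H9C2 cells loaded 40 min with Fura 2-AM, washed in NES, held 15 min at 37 °C for dye de-esterification. Cells stimulated directly with 10 µM compound; single living cells imaged by epifluorescence microscopy, excitation 340/380 nm, emission 510 nm, whole-cell fluorescence ratio. Minimum 10, maximum 25 cells per compound; percentage of cells showing basal [Ca2+]i increase.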

[5] = system: H9c2; test: Cytotoxicity against differentiated rat H9c2 cells assessed as reduction in cell viability at 1 uM after 24 hsr by MTT assay; type: cell-based; conditions: h9c2, 1 µM; method in brief: as §1
[6] = system: H9c2; test: Cytotoxicity against differentiated rat H9c2 cells assessed as reduction in cell viability at 10 uM after 24 hrs by MTT assay; type: cell-based; conditions: h9c2, 24 h; method in brief: as §1
[7] = system: H9c2; test: Toxicity against undifferentiated rat H9c2 cells assessed as reduction in cell viability at 100 uM after 24 hrs by MTT assay; type: cell-based; conditions: h9c2, 24 h; method in brief: as §1

SMILES	Activity [1] [%]	Activity [2] [%]	Activity [3] [%]	Activity [4] [%]	Activity [5] [%]	Activity [6] [%]	Activity [7] [%]
Cc1ccc(C#N)c(=O)[nH]1	90	45	50	78	90	75	50
Cc1[nH]c(=O)c(C#N)cc1C(=O)O		0					
CCOC(=O)c1cc(C#N)c(=O)[nH]c1C		0					
Cc1[nH]c(=O)c(C#N)cc1C(=O)OCc1ccccc1		0					
Cc1[nH]c(=O)c(C#N)cc1C(=O)NCc1ccccc1	90	40				75	20
CCC(NC(=O)c1cc(C#N)c(=O)[nH]c1C)c1ccccc1 (centres undefined)	90	30	50		90	75	50
CCOC(=O)N1CCC(NC(=O)c2cc(C#N)c(=O)[nH]c2C)CC1	90	25	50		90	75	20
Cc1[nH]c(=O)c(C#N)cc1C(=O)OCCSc1ccccn1		0					
Cc1[nH]c(=O)c(C#N)cc1C(=O)OCCSc1nc2ccccc2s1		0					
Cc1[nH]c(=O)c(C#N)cc1C(=O)NC(C)c1ccccc1 (centres undefined)		0					
Cc1[nH]c(=O)c(C#N)cc1-c1ccncc1 [MILRINONE]	90	50	50		90	75	
